Drawing on ChEMBL document CHEMBL1128177, “A 3-amino-4-hydroxy-3-cyclobutene-1,2-dione-containing glutamate analogue exhibiting high affinity to excitatory amino acid receptors” (J Med Chem, 1995), this text covers IC50 and C50 for 3 molecules.

Where only a bound is given, the exact number is not on record here.

The species entered for assay [1] is Rattus norvegicus. Kind of assay: (§1) Inhibition of stimulus-evoked kainate/AMPA receptor responses in CA1 pyramidal cells of the rat hippocampus after QUIS exposure. In kind it is functional, organism-based. In short, it runs like this:
(§2)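 Schaffer collateral-evoked CA1 field potential in 500 µm rat hippocampal slices, recording medium with 2.4 mM Mg2+, 34 °C. IC50 from 4-min doubling concentration steps, interpolated at 50% peak-amplitude loss; mean of ≥4 experiments. Measured first, then after 5 min 16 μM L-quisqualic acid and washout, then again after 5 min 2 mM L-α-aminoadipic acid and washout.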

The species named for assay [2] is Rattus norvegicus. Kind of assay: (§3) Inhibition of stimulus-evoked kainate/AMPA receptor responses in CA1 pyramidal cells of the rat hippocampus before QUIS exposure. It is filed as functional, organism-based. In short, it runs like this: as §2
Assay [3] has as its target Glutamate NMDA receptor. The assay is described as follows: (§4) Inhibition of stimulus-evoked CA1 pyramidal cell NMDA receptor of the rat hippocampus. It is filed as functional, tissue-based. In a few lines:
(§5)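 Transverse hippocampal slices (500 µm) from 30-50 day male Sprague-Dawley rats. Schaffer collateral stimulation at 0.1 ms, 4-30 V, 0.1 Hz. Extracellular field potential peak amplitude recorded in CA1 stratum radiatum at 34 °C. Medium held 0.1 mM Mg2+ plus 10 μM CNQX to isolate NMDA responses. Drug doubled every 4 min from subthreshold until >70% decline or 8 mM. IC50 interpolated from the log concentration plot; mean of ≥4 experiments.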

Assay [4] concerns the target Glutamate NMDA receptor. The assay is described as follows: Inhibition of stimulus-evoked […] NMDA receptor response in lateral perforant path of the rat hippocampus. In kind it is functional, tissue-based. In short, it runs like this: (§6)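 Rat hippocampal slices (500 µm, male Sprague-Dawley, 30-50 days) with perforant path stimulation (0.1 ms, 4-30 V, 0.1 Hz). Field potential recorded in the dentate granule cell synaptic field of the lateral or medial perforant path at 34 °C. Drug doubled every 4 min from subthreshold up to >70% inhibition or 8 mM. IC50 interpolated from fractional peak amplitude vs log concentration; mean of ≥4 experiments.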

The species entered for assay [5] is Rattus norvegicus. The assay is described as §3. It is filed as functional. In a few lines: as §2
For assay [6], the target named is T1, Glutamate NMDA receptor (Rattus norvegicus) (UniProt P35439+Q00959+Q00960+Q00961+Q62645+Q8VHN2+Q9R1M7). Kind of assay: Inhibition of stimulus-evoked […] NMDA receptor response in medial perforant path of the rat hippocampus. In kind it is functional, tissue-based. In a few lines:
as §6

The species entered for assay [7] is Rattus norvegicus. The assay is described as follows: Inhibition of stimulus-evoked kainate/AMPA receptor responses in CA1 pyramidal cells of the rat hippocampus after reversal with alpha AA. It is filed as functional. In a few lines: as §2
For assay [8], the species on record is Rattus norvegicus. The assay is described as follows: Inhibition of stimulus-evoked response in lateral perforant path of the rat hippocampus.
For assay [9], the target named is T1, Glutamate NMDA receptor (Rattus norvegicus). The assay is described as §4. It is filed as functional, tissue-based. In short, it runs like this:
as §5

The species named for assay [10] is Rattus norvegicus. The description is as §1. In kind it is functional. In a few lines: as §2

By IC50 is commonly meant the concentration at which inhibition is half-maximal. The low end stands for greater potency in that assay, the high end for weaker potency in that assay. With `NCCC/N=c1\c(O)c(O)c1=O`, the IC50 in the assay filed under Rattus norvegicus [1] was over 10 mM; in the assay listed under Rattus norvegicus [2], over 10 mM; at Glutamate NMDA receptor [3], 5.3 mM; against Glutamate NMDA receptor [4], over 10 mM.
Take `N[C@@H](C/N=c1\c(O)c(O)c1=O)C(=O)O`: the C50 stood at 0.0011 mM in the assay listed under Rattus norvegicus [5]; 0.0059 mM in assay [6]; 0.001 mM in the assay listed under Rattus norvegicus [7]; 0.0034 mM in the assay listed under Rattus norvegicus [8]; 0.01 mM in [9]; 0.00055 mM in the assay listed under Rattus norvegicus [10].
As to `Cl.NCC/N=c1\c(O)c(O)c1=O`, the C50 was over 10 mM in the assay listed under Rattus norvegicus [5], over 10 mM in the assay filed under Rattus norvegicus [8], 3.5 mM in assay [9] and over 10 mM in the assay listed under Rattus norvegicus [10].
